The nature of data set [1]: Half life in human liver microsomes at 1 uM by LC-MS/MS analysis. The format is ADME, Microsome. The note with it: for t1/2: microsomes, 1 µM; for half-life at 1 µM: liver microsomes. Background: Liver microsomes are vesicles of endoplasmic reticulum, rich in cytochrome P450 enzymes.
Data set [2] in a line: Half life in mouse liver microsomes at 1 uM by LC-MS/MS analysis. In kind it is ADME, Microsome. Particulars: for t1/2: microsomes, 1 µM; for half-life at 1 µM: liver microsomes.
The nature of data set [3]: Half life in CD1 mouse plasma at 10 mg/kg, iv by LC-MS/MS analysis. The format is ADME, organism-based. Particulars: for t1/2: mouse, in vivo; for half-life: CD1, mouse, plasma.
Data set [4] can be described thus: Half life in CD1 mouse brain at 10 mg/kg, iv by LC-MS/MS analysis. In kind it is ADME, organism-based.
A short description of data set [5]: Cmax in CD1 mouse plasma at 10 mg/kg, iv by LC-MS/MS analysis. In kind it is ADME, organism-based. Further details: dose 10 mg/kg, route intravenous. Particulars: in vivo.
Data set [6] can be described thus: Cmax in CD1 mouse brain at 10 mg/kg, iv by LC-MS/MS analysis. In kind it is ADME, organism-based. Further details: dose 10 mg/kg, route intravenous.
A short description of data set [7]: AUC in CD1 mouse plasma at 10 mg/kg, iv by LC-MS/MS analysis. The format is ADME, organism-based. Particulars: in vivo.
Data set [8] in a line: AUC in CD1 mouse brain at 10 mg/kg, iv by LC-MS/MS analysis. The format is ADME, organism-based. The note with it: in vivo.
Data set [9] is described as follows: Ratio of drug level in brain to plasma in CD1 mouse at 10 mg/kg, iv by LC-MS/MS analysis. The format is ADME, organism-based. In short, it runs like this: (§1)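 Male CD-1 mice, 7–9 weeks, 15 per compound; single tail-vein dose of 10 mg/kg from a 2 mg/ml solution in 10% DMSO/90% (30% HP-β-CD). Plasma and brain sampled at increasing times, assayed in duplicate by LC-MS/MS. Parameters from non-compartmental analysis; mean of at least 3 mice per condition.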

A short description of data set [10]: Drug level in CD1 mouse brain at 10 mg/kg, iv after 1 hr by LC-MS/MS analysis. The note with it: read-out: Drug uptake. In kind it is ADME, organism-based. The method, boiled down: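 Male CD-1 mice, 7–9 weeks old, given a single 10 mg/kg tail-vein dose. Compound formulated at 2 mg/ml in 10% DMSO/90% (30% HP-β-CD). Plasma and brain sampled at intervals after dosing and analysed in duplicate by LC-MS/MS. Parameters derived by non-compartmental analysis. Values are means of at least 3 mice per condition; 15 mice per compound.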

The nature of data set [11]: Volume of distribution in CD1 mouse at 10 mg/kg, iv by LC-MS/MS analysis. The format is ADME, organism-based. Particulars: in vivo. The method, boiled down:
as §1

Data set [12] is described as follows: Stability in human plasma at 2 uM after 120 mins by LC-MS/MS analysis relative to control. The note with it: read-out: Stability. The format is ADME, cell-free. The method, boiled down:
(§2)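 Compounds at 2 µM in clarified freeze-thawed plasma, sampled at 0, 10, 30, 60 and 120 min. Supernatants after protein precipitation analysed by LC-MS/MS; the 120 min value is reported. Run in duplicate.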

Data set [13] can be described thus: Stability in mouse plasma at 2 uM after 120 mins by LC-MS/MS analysis relative to control. The format is ADME, cell-free. Particulars: read-out: Stability. In short, it runs like this:
as §2

A short description of data set [14]: Kinetic solubility in pH 7.4 aqueous solution incubated for 24 hrs by UV spectroscopy. In kind it is physicochemical. The note with it: read-out: Kinetic_solubility.

≈ marks a conversion by molar mass, not a printed value.

For the compound `CC1CCC(NC(=O)CCCCCc2ccccc2)CC1` (configuration not stated), the t1/2 was 7 min in [1] and 1.4 min in [2].

Turning to `O=C(NCCCc1nnc(C2CC2)n1-c1ccccc1)NC1CCOCC1`, the t1/2 in data set [1] is more than 145 min; in data set [2], 91 min; in data set [3], 11.4 min.

`CC1CC(O)CCC1NC(=O)NCCCCc1ccccc1` (configuration not stated): the t1/2 turned out to be 40.1 min in data set [1] and 24.2 min in data set [2]. Further, the results for the half-life in data set [3] and in data set [4] were 38.4 min and 97.2 min, respectively. Moreover, the Cmax (in general, the highest concentration seen after dosing) in data set [5] came out at 3647 ng/mL; in data set [6], 366 ng/g. In addition, the AUC in [7] was 2564 ng·h/mL; in data set [8], 207 ng·h/g. In addition, in data set [9], the BPR was determined as 0.081. Also, in [10], the concentration at 1 h is less than 30 ng/g. Further, the Vd (in general, a proportionality between amount in the body and measured concentration, not a real space) in data set [11] is 2 L/kg.

Turning to `CC1CCCCC1NC(=O)NCCCc1nnc(-c2ccccc2)n1C` (configuration not stated), the results for the t1/2 in data set [1] and in data set [2] were 43 min and 6 min, respectively.

Regarding `O=C(CCOCCc1ccccc1)N[C@H]1CC[C@H](O)CC1`, the t1/2 in [1] and in [2] was more than 145 min in each case.

Take `O=C(COCCCc1ccccc1)N[C@H]1CC[C@H](O)CC1`: the t1/2 in data set [1] and in data set [2] was more than 145 min in each case.

On to `CCn1c(CCCNC(=O)NC2CCOCC2)nnc1C1CC1`, for which the t1/2 in [1] is more than 145 min; in [2] it was more than 145 min; in data set [3] it was 22.8 min.

For the compound `O=C(CCCOCc1ccccc1)N[C@H]1CC[C@H](O)CC1`, the t1/2 in data set [1] and in data set [2] was more than 145 min in each case.

In the case of `O=C(NCCCCc1ccccc1)NC1CCC(O)CC1` (configuration not stated), the t1/2 in data set [1] and in data set [2] was more than 145 min throughout. Besides, the half-life (in general, how long it takes for the measured level to halve) in data set [3] is 69 min; in data set [4], 104 min. Besides, the Cmax stood at 6100 ng/mL in data set [5] and 1270 ng/g in data set [6]. In addition, the AUC came to 4860 ng·h/mL in data set [7] and 829 ng·h/g in data set [8]. The BPR in data set [9] is listed as 0.171. The concentration at 1 h in data set [10] was less than 120 ng/g. Further, the Vd in data set [11] was found to be 2 L/kg.

Take `NC1CCC(NC(=O)CCCCCc2ccccc2)CC1` (configuration not stated): the t1/2 in [1] is 23.7 min; in [2], 111.9 min.

Turning to `O=C(NCCCCc1ccccc1)NC1CCNCC1`, the t1/2 in [1] is more than 145 min; in [2] it was 137.5 min.

Regarding `CC1CCCCC1NC(=O)NCCCCc1ccccc1` (configuration not stated), the t1/2 was found to be 13.3 min in [1] and 1.9 min in data set [2].

As to `O=C(CCCCCc1ccccn1)NC1CCC(O)CC1` (configuration not stated), the t1/2 in data set [1] and in data set [2] was more than 145 min each time.

Consider `O=C(NCCCc1nnc(C2CC2)n1-c1ccc(F)cc1)NC1CCC(F)CC1` (configuration not stated), for which the t1/2 in [1] was found to be 62 min; in data set [2], 17 min.

On to `O=C(CCCCCc1ccncc1)NC1CCC(O)CC1` (configuration not stated), for which the t1/2 in data set [1] and in data set [2] was more than 145 min in each case.

On to `CC1CCCCC1NC(=O)NCCc1nnc(-c2ccccc2)n1C` (configuration not stated), for which the t1/2 in data set [1] was found to be 8 min; in data set [2], 28 min.

Consider `O=C(N[C@H]1CC[C@H](O)CC1)OCCCCc1ccccc1`, for which the results for the t1/2 in data set [1] and in [2] were 131.3 min and 48.9 min, respectively.

Take `CC1CCCCC1NC(=O)NCCCc1nnc(C2CC2)n1-c1ccccc1` (configuration not stated): the figures for the remaining at 2 h, 2 µM in data set [12] and in [13] were 95% and 100%, respectively. For the same compound, the values for the t1/2 in data set [1], in [2] and in data set [3] were 6 min, 2 min and 12.6 min, respectively. Besides, the solubility kinetic at 24 h in data set [14] is more than 200 µM.

Turning to `O=C(CCCCCc1ccccc1)NC1CCC(F)(F)CC1`, the half-life at 1 µM in data set [1] worked out at 10.2 min; in data set [2] it was 2.8 min.

Turning to `O=C(CCCCOc1ccccc1)N[C@H]1CC[C@H](O)CC1`, the t1/2 in data set [1] and in [2] was more than 145 min each time.

As to `O=C(CCCCCc1ccccc1)NC1CCOCC1`, the t1/2 was found to be 53.6 min in data set [1] and 9.9 min in data set [2].

For `CC1CCCCC1NC(=O)NCCSc1nnc(C2CC2)n1-c1ccccc1` (configuration not stated), the remaining at 2 h, 2 µM is 95% in [12] and 94% in data set [13]. Also, the t1/2 was 3 min in data set [1] and 1 min in [2]. The solubility kinetic at 24 h in [14] is 67 µM (≈ 26.8 µg/mL).

With `CC1CCCCC1NC(=O)NCCCc1nnc(C2CC2)n1-c1ccc(F)cc1` (configuration not stated), the t1/2 in [1] is recorded as 5 min; in [2] it was 1 min.

With `O=C(CCCCCc1ccncn1)NC1CCC(O)CC1` (configuration not stated), the t1/2 in [1] and in [2] was more than 145 min in each case.

As for `O=C(CCCCCc1cccnc1)NC1CCC(O)CC1` (configuration not stated), the figures for the t1/2 in data set [1] and in data set [2] were more than 145 min and 125.3 min, respectively.

`CC1CCCCC1NC(=O)NCCOc1nnc(C2CC2)n1-c1ccccc1` (configuration not stated): the figures for the remaining at 2 h, 2 µM in data set [12] and in [13] were 98% and 84%, respectively. Moreover, the half-life at 1 µM in data set [1] is 8 min; in data set [2], 3 min. Also, the solubility kinetic at 24 h in data set [14] amounted to 24 µM (≈ 9.2 µg/mL).

These data come from ChEMBL document CHEMBL4616675, “Discovery of 6-Phenylhexanamide Derivatives as Potent Stereoselective Mitofusin Activators for the Treatment of Mitochondrial Diseases” (J Med Chem, 2020).
